In paper PMC2857554 (Nature chemical biology, 2010):

What was measured:
[1] = system: UTRM10 cells expressing LAP-Mps1 M602Q; assay: pHistone H3 immunoblot in cells expressing inhibitor-resistant Mps1; type: cell-based; settings: thymidine/taxol arrest; VX-680 2 µM
U2OS cells [2] = assay: Intracellular Aurora B kinase activity, immunoblot; type: cell-based; settings: taxol and MG132, mitotic shake-off
mammalian cells = settings: cited from earlier work
Mps1 = settings: cited from earlier work
HCT116 cells [3] = assay: PARP cleavage immunoblot; type: cell-based
In short: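 HCT116 cells in McCoy's 5A with 10% FBS were treated with test compound at a series of concentrations. Lysates were collected at 24, 48 and 72 h and immunoblotted for PARP cleavage.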

UTRM10 cells = assay: Centriole overduplication under hydroxyurea; type: cell-based; settings: 10 or 25 µM with hydroxyurea, 48 hours
In short: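 UTRM10 cells co-treated for 48 h with hydroxyurea (4 mM) plus test compound (10 or 25 µM) or DMSO vehicle. Centrioles were scored by centrin immunostaining, with about 433–485 cells counted per condition. Results are mean ± SD of three independent experiments.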

MCF10A cells = assay: PARP cleavage immunoblot; type: cell-based; settings: 25 µM
[4] = system: U2OS H2B–GFP cells with Plk4 overexpression; assay: Time-lapse of mitosis in cells with extra centrosomes; type: cell-based; settings: extra centrosome containing cells
In short: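 U2OS H2B–GFP cells with doxycycline-inducible Plk4 were blocked in thymidine for 18 h, then released into doxycycline (2 µg·ml−1) for 10 h. A second 18 h thymidine block followed, then release into medium for 6 h. Cells were treated with 5 µM test compound and imaged by time-lapse at 37°C, 5% CO2.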

Aurora B = Aurora B (Homo sapiens, UniProt Q96GD4); assay: Lanthascreen in vitro assay on Aurora B; type: binding; settings: in vitro assays
[5] = system: U2OS cells with Plk4 overexpression; assay: Proliferation assay of PLK4-overexpressing U2OS cells; type: cell-based; settings: 48, 72, 96 hours
[6] = system: PtK2 cells stably expressing HsMad2-EYFP; assay: Mad2 kinetochore establishment assay; type: cell-based, Potorous tridactylus; settings: 10 µM, NEB to NER
[7] = system: Hela S3 cells expressing histone H2B-GFP; assay: Mitotic escape, time-lapse, nocodazole arrest; type: cell-based; settings: nocodazole-arrested cells
In short: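 Hela S3 cells expressing H2B-GFP were treated with nocodazole with or without test compound. They were imaged in a heated chamber (37°C, 5% CO2), with DIC and GFP frames every 5 min across 5 z-planes. Mitotic exit was scored by nuclear envelope reassembly, counting 150 cells per population.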

hTERT-RPE1 cells = assay: PARP cleavage immunoblot; type: cell-based; settings: 25 µM
HCT116 cells [8] = assay: Proliferation assay; type: cell-based
HCT116 cells [9] = assay: Colony outgrowth assay; type: cell-based; settings: 5–10 µM, 10 days
Hela S3 or U2OS cells = assay: Centrosome duplication in cycling cells; type: cell-based; settings: 10 µM, 1 or 2 cell doublings
In short: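 Hela S3 and U2OS cells on 12-mm coverslips were synchronized, then cycled in test compound or DMSO for one or two cell cycles. Mitotic spindles were stained for centrin, α-tubulin and DNA. The percentage of mitotic cells with fewer than 4 centrin dots was scored, counting 135–300 cells per arm. Results are mean ± SD from three independent experiments.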

U2OS cells [10] = assay: Mitotic escape assay; type: cell-based

Sequence of Aurora B (Q96GD4 whole entry): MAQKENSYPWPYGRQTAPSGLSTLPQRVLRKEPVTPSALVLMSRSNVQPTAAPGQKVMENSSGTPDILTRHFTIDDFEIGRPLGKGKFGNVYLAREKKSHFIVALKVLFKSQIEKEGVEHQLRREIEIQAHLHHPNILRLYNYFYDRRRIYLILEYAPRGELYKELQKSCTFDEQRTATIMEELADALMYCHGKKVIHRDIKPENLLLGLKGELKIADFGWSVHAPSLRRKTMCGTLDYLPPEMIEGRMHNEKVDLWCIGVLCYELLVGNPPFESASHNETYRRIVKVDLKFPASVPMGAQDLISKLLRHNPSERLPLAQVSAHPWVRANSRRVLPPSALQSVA

Cc1cc(Nc2cc(N3CCN(C)CC3)nc(Sc3ccc(NC(=O)C4CC4)cc3)n2)n[nH]1 [VX-680]
mitotic escape despite LAP-Mps1 M602Q [1]: still capable of executing an efficient mitotic escape | hyperphosphorylation status of Mps1 (mobility shift) (U2OS cells [2]): did not adversely affect | phosphorylation of Aurora B at Thr232 (U2OS cells [2]): inhibited

O=c1[nH]c2ccc(Br)cc2o1 [cincreasin]
effectiveness in mammalian cells (mammalian cells): ineffective | inhibition of Mps1 kinase activity in S. cerevisiae (Mps1): effective

COc1cc(N2CCC(O)CC2)ccc1Nc1cc(Nc2ccccc2S(=O)(=O)C(C)C)c2cc[nH]c2n1 [Mps1-IN-1]
onset of PARP cleavage (apoptosis) (HCT116 cells [3]): 48 h | effect on centriole overduplication (UTRM10 cells): no effect | apoptosis-associated PARP cleavage (MCF10A cells): little-to-no apoptosis-associated PARP cleavage | decrease in time spent in mitosis [4]: 4 fold | phosphorylation of Aurora B at Thr232 (U2OS cells [2]): dose-dependent reduction | activity against Aurora B in vitro (Aurora B): does not exhibit activity against Aurora B | additional cytotoxicity versus parental U2OS [5]: no detectable additional cytotoxicity | less time spent in mitosis versus DMSO [6]: roughly 40% | time within which the majority of cells escape mitosis [7]: ≤ 1 h | apoptosis-associated PARP cleavage (hTERT-RPE1 cells): little-to-no apoptosis-associated PARP cleavage | cytotoxic concentrations (HCT116 cells [8]): 5 to 10 µM | cell viability and clonal survival (HCT116 cells [9]): severe loss of cell viability and clonal survival | mitotic cells containing less than 4 centrioles, versus vehicle (Hela S3 or U2OS cells): no significant difference | 4c pHistone H3 negative cells, flow cytometry (U2OS cells [10]; nocodazole-arrested cells): dose-dependent accumulation of 4c pHistone H3 negative cells | cyclin B protein levels (U2OS cells [10]; thymidine/nocodazole arrest, 4 hrs inhibitor, reversed by MG132): dropped with increasing concentration
